Assay [1] relates to C. albicans CaCi-2 growth, Alamar Blue fluorescence, 48 h. Description: single-agent growth inhibition of fluconazole-resistant C. albicans, dose response, CaCi-2 strain, dry powder, plate reader, set 3 (AID 623981). The method in brief: (§1)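 System: fluconazole-resistant Candida albicans strain CaCi-2. Quantity: fungal inoculum at starting A600 of 0.00015. Medium: MOPS-buffered RPMI 1640 plus uridine, glucose, Pen/Strep. Times: 48 h at 37 °C, humidified, plus 2 h stain. Technique: Alamar Blue fluorescence. Controls: amphotericin 10 µM as positive control.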

Assay in assay [2]: as above
Conditions: C. albicans CaCi-2 growth, Alamar Blue fluorescence, 48 h; at 3 µM (top of the series). The method, boiled down: as §1

Molecules are shown by their SMILES. Several values for one entry are separate records, joined by “and”; a condition that tells them apart may be missing. Identical values can stand only once. Activity calls are given as the source filed them.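 The calls were made as follows: active = compounds lowering growth signal whose fitted half-effect dose is at most twice their top tested dose; inconclusive = flat fit with moderate inhibition, or poor curve fit; inactive = the rest.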

With `CCOC(=O)N1C(=O)C2(CCCCC2)N(c2ccc(Cl)cc2)C1=S`, the concentration at half-maximal activity (AC50) in assay [1] is 221 nM.

With `C/C=C/[C@@H]1[C@H]2C[C@@H](C)CC[C@@H]2C(C)=C[C@H]1C(=O)c1c(O)c(-c2ccc(O)cc2)c[nH]c1=O`, the activity change, negative = inhibition in assay [2] is 47.9% (inactive).

For `CCOC(=O)N1C(=O)C2(CCCCC2)N(c2ccc(C)cc2)C1=S`, in assay [1], the AC50 was 2740 nM and 3070 nM.

In the case of `CCOC(=O)N1C(=O)C2(CCCCC2)N(c2cccc(C)c2)C1=S`, the AC50 in assay [1] is 1260 nM.

Consider `CCOC(=O)N1C(=O)C2(CCCCC2)N(c2ccc(F)cc2)C1=S`, for which the AC50 in assay [1] is 150 nM.

`CCOC(=O)N1C(=O)C2(CCCCC2)N(c2ccc(C#N)cc2)C1=S`: the AC50 in assay [1] was 307 nM.

Regarding `CC1/C=C/C=C\C=C\C=C\C=C\C=C\C=C\C(O[C@H]2OC(C)C(O)C(N)C2O)CC2OC(O)(CC(O)CC(O)C(O)CCC(O)CC(O)CC(=O)OC(C)C(C)C1O)CC(O)C2C(=O)O` (stereo partly drawn), the AC50 in assay [1] was 92.3 nM.

Regarding `CCOC(=O)N1C(=O)C2(CCCCC2)N(c2ccccc2)C1=S`, the AC50 in assay [1] is 697 nM.

For the origin of these results see PubChem BioAssay AID623981 (Broad Institute, 2012).
